Assay results from different studies.
Lines come from different studies, so protocols differ. ≈ marks a conversion by molar mass, not a printed value.

Structure (SMILES)	target or system	assay	test system	setting	quantity	value
CCC1(c2ccc(N)cc2)CCC(=O)NC1=O (stereo not drawn)	IOSE-144	cell growth or viability, CCK-8		48 h	IC50	> 50000 nM
CC1=NN(CNc2ccc(O)cc2)C(=O)C1=NNn1c(-c2ccccc2)nc2ccccc2c1=O	Salmonella enterica	microbial growth, broth dilution	PARATYPHI	24 h	MIC	107 µM
O=c1[nH]cc(F)c(=O)[nH]1	Shigella dysenteriae	microbial growth, broth dilution		24 h	MIC	4 µg/mL
CCCCCCCCCCCC(=O)OC[C@H]1O[C@@H](n2cc(C)c(=O)[nH]c2=O)C[C@@H]1O	Bacillus cereus	microbial killing, broth dilution			MBC	8 µg/mL (≈ 18.8 µM)
CO/N=C(\C(=O)N[C@@H]1C(=O)N2C(C(=O)O)=C(CSc3nc(=O)c(=O)[nH]n3C)CS[C@H]12)c1csc(N)n1	Salmonella enterica	microbial growth	CHOLERAESUIS	20 h, pH 7.2	MIC	0.0625 µg/mL
COc1ccccc1Cc1cc(C)cc(=O)n1O	Cryptococcus gattii	microbial growth			MIC80	1.5 µM (≈ 0.368 µg/mL)
NC[C@H]1O[C@H](O[C@H]2[C@H](O)[C@@H](O[C@H]3O[C@H](CO)[C@@H](O)[C@H](N)[C@H]3O)[C@H](N)C[C@@H]2N)[C@H](N)C[C@@H]1O	Bacillus cereus	microbial growth	ATCC11778		MIC	18.8 µg/mL
COc1ccc(C[C@H](NC(=O)[C@H](C)NC(=O)CN2CCOCC2)C(=O)N[C@@H](Cc2ccccc2)C(=O)[C@@]2(C)CO2)cc1	RPMI-8226	cell growth or viability, MTS		72 h	IC50	213 nM
Cc1cc(C2CCCCC2)n(O)c(=O)c1	Cryptococcus gattii	microbial growth			MIC80	2.3 µM (≈ 0.477 µg/mL)
CCN1CCN(c2cc3c(cc2F)c(=O)c(C(=O)O)cn3C2CC2)CC1	Salmonella enterica	microbial growth	CHOLERAESUIS	20 h, pH 7	MIC	0.0625 µg/mL
CC(C)C[C@H](NC(=O)OCc1ccccc1)C(=O)N[C@@H](CC(C)C)C(=O)N[C@@H](CC(C)C)C(=O)C(=O)Nc1cccc2c1CCC2	RPMI-8226	cell growth or viability, MTS		72 h	IC50	65.9 nM
CC1=CC[C@H]2O[C@]1(C)O[C@H]([C@H](C)/C=C(C)/C=C/C(O)=C1/C(=O)CNC1=O)[C@H]2C	Bacillus cereus	microbial growth			MIC	3.13 µM
CCn1cc(C(=O)O)c(=O)c2ccc(C)nc21	Salmonella enterica	microbial growth	CHOLERAESUIS	20 h, pH 5.5	MIC	1 µg/mL
Cc1cc(Cc2ccc(Cl)cc2)n(O)c(=O)c1	Cryptococcus gattii	microbial growth			MIC80	3 µM (≈ 0.749 µg/mL)
COc1cc(Cc2cnc(N)nc2N)cc(OC)c1OC	Shigella dysenteriae	microbial killing, broth dilution		48 h	MBC	32 µg/mL (≈ 110 µM)
